# From ChEMBL document CHEMBL2413000, “Control of the intracellular levels of prostaglandin E₂ through inhibition of the 15-hydroxyprostaglandin dehydrogenase for wound healing” (Bioorg Med Chem, 2013)
# The source made the active and inactive calls. The calls are words filed in the database; no cut-off is given here.
# Legend:
# [1] = target: T1, 15-hydroxyprostaglandin dehydrogenase [NAD(+)] (Homo sapiens, UniProt P15428); test: Inhibition of human GST-fused 15-PGDH expressed in Escherichia coli BL21 using PGE2 as substrate assessed as formation of NADH by fluorescence spectrophotometric analysis
# T1 sequence (P15428 whole entry): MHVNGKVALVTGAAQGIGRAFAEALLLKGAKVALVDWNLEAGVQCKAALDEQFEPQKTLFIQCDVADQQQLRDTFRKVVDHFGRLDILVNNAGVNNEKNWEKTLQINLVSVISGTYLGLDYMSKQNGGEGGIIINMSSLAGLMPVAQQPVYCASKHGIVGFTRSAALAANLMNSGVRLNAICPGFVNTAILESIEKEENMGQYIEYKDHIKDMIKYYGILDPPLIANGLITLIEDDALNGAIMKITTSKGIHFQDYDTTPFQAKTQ
# Summary of the method: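 GST-tagged 15-PGDH from pGEX-2T in E. coli BL-21 LysS, IPTG-induced 12 h at 25 °C, glutathione-Sepharose purified. Triplicates per concentration; IC50 derived.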
# [2] = tested on: HaCaT; test: Wound healing activity in scratch made human HaCaT cells at 5 uM after 48 hrs by inverted microscopic analysis relative to control; type: functional, cell-based
# Summary of the method: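 HaCaT cells plated at ca. 5×10^5 per well in DMEM with 10% FBS and 10 µg/mL mitomycin, 37 °C, 5% CO₂, grown to ca. 80% confluence. Monolayer scratched with a 200 µL pipette tip, then incubated with 5 µM test agent; 1 ng TGF-β1 as positive control. Wound width imaged by inverted microscope at wounding and after 48 h, compared with untreated control.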
# [3] = target: T2, 15-hydroxyprostaglandin dehydrogenase [NAD(+)] (Homo sapiens) (UniProt P15428); test: Inhibition of 15-PGDH in IL-1beta-stimulated human A549 cells assessed as increase in PGE2 level after 5 hrs by enzyme immunoassay; type: cell-based
# T2 sequence (whole entry): T1 sequence (P15428 whole entry)
# Summary of the method: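 IL-1β-stimulated A549 cells (RPMI, 10% heat-inactivated FBS, 5% CO₂, 37 °C) exposed to inhibitors at various concentrations for 5 h. PGE₂ in the collected medium quantified by enzyme immunoassay.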
# [4] = target: T2, 15-hydroxyprostaglandin dehydrogenase [NAD(+)] (Homo sapiens); test: Inhibition of 15-PGDH in IL-1beta-stimulated human A549 cells assessed as increase in PGE2 level at 5 uM after 12 hrs by enzyme immunoassay relative to control
# [5] = target: T2, 15-hydroxyprostaglandin dehydrogenase [NAD(+)] (Homo sapiens); test: Inhibition of 15-PGDH in IL-1beta-stimulated human A549 cells assessed as increase in PGE2 level at 5 uM after 5 hrs by enzyme immunoassay relative to control; type: cell-based; conditions: in the assay text read “after 12 hrs” for “after 5 hrs”
# Summary of the method: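 A549 cells seeded at 5×10^5 per well, incubated overnight in RPMI with FBS and antibiotic at 37 °C, 5% CO₂, then treated with inhibitor at 5 μM. Medium collected (text gives 5 h in one passage, 12 h in methods). PGE₂ measured by kit enzyme immunoassay and compared with untreated control. Three independent experiments.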
IC50 [1],SMILES,other results
4540 nM,O=C1NC(=O)/C(=C/c2ccc(OCc3ccc([N+](=O)[O-])cc3)cc2Cl)S1,
193 nM,O=C1NC(=O)/C(=C/c2ccc(OCc3ccc4c(c3)OCO4)c(Cl)c2)S1,
100 nM,O=C1NC(=O)/C(=C/c2ccc(Oc3cccc([N+](=O)[O-])c3)c(Cl)c2)S1,
123 nM,O=C1NC(=O)/C(=C/c2ccc(OCCc3ccc([N+](=O)[O-])o3)c(Cl)c2)S1,
75 nM,C=C(C)C1CCC(COc2ccc(/C=C3\SC(=O)NC3=O)cc2Cl)CC1 (stereo unspecified),
132 nM,CC(Oc1ccc(/C=C2\SC(=O)NC2=O)cc1Cl)C1CC1 (stereo unspecified),
81 nM,O=C1NC(=O)/C(=C/c2ccc(OCCCCc3ccccc3)cc2Cl)S1,
,O=C1N=C(O)S/C1=C\c1ccc(OCCc2ccccc2)c(Cl)c1,Activity [2]: Active; inhibition [3]: Dose-dependent effect; fold change (FC) [4]: 5
1050 nM,CC(C)OCCOc1ccc(/C=C2\SC(=O)NC2=O)c(Cl)c1,
20 nM,O=C1NC(=O)/C(=C/c2ccc(OCCOC3CCCCC3)c(Cl)c2)S1,
42 nM,O=C1NC(=O)/C(=C/c2ccc(OCCC3CCCC3)cc2Cl)S1,
930 nM,O=C1NC(=O)/C(=C/c2ccc(OCc3ccc([N+](=O)[O-])cc3)c(Cl)c2)S1,
264 nM,O=C1NC(=O)/C(=C/c2ccc(OC(=O)c3cccs3)c(Cl)c2)S1,
4440 nM,O=C1NC(=O)/C(=C/c2ccc(OCCc3ccccn3)c(Cl)c2)S1,
,O=C1N=C(O)S/C1=C\c1ccc(OCCCCc2ccccc2)c(Cl)c1,inhibition [5]: Active; inhibition [3]: Dose-dependent effect
2080 nM,CCc1ccc(CCOc2ccc(/C=C3\SC(=O)NC3=O)cc2Cl)nc1,
71 nM,O=C1NC(=O)/C(=C/c2ccc(Oc3cccc4c3CCCC4=O)c(Cl)c2)S1,
211 nM,O=C1NC(=O)/C(=C/c2ccc(OCCOC3CCCCC3)cc2Cl)S1,
5170 nM,Cc1ncsc1CCOc1ccc(/C=C2\SC(=O)NC2=O)cc1Cl,
59 nM,O=C1NC(=O)/C(=C/c2ccc(Oc3cccc(/C=C/[N+](=O)[O-])c3)c(Cl)c2)S1,
11 nM,O=C1NC(=O)/C(=C/c2ccc(OCC3CCCC3)c(Cl)c2)S1,
9 nM,O=C1NC(=O)/C(=C/c2ccc(OCC3CCC3)c(Cl)c2)S1,
,O=C1N=C(O)S/C1=C\c1ccc(OCc2ccccc2)c(Cl)c1,inhibition [5]: Active; inhibition [3]: Dose-dependent effect
13 nM,O=C1N=C(O)S/C1=C\c1ccc(OCCC2CCCCC2)cc1Cl,
,O=C1N=C(O)S/C1=C\c1ccc(OCCCc2ccccc2)c(Cl)c1,inhibition [5]: Active; inhibition [3]: Dose-dependent effect
165 nM,O=C1NC(=O)/C(=C/c2ccc(OCC3CC4CCC3C4)c(Cl)c2)S1 (stereo unspecified),
